# High-throughput results deposited in PubChem by The Scripps Research Institute Molecular Screening Center.
# Rows were chosen to be rich in hits. Some 1.5% of all compounds tested hit in one or more screens of this group.
# DAGLB inh = diacylglycerol lipase beta (human) inhibition | AID 504411 | HEK293T DAGLB membrane lysate, EnzChek fluorogenic substrate | 340,000 compounds, 0.059% hits | inhibition, % at 5.17 µM; in the data active = inhibition above about 34%
# TCR-CD3 inh = blocks the human TCR-CD3 interaction; TAMRA-labeled TCR probe fluorescence, biochemical; inhibition, % at 9.4 µM; 360,000 compounds, 0.37% hits; AID 651800;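 note: recombinant mutant TCR 2C K166C tagged with TAMRA read by polarization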
# HTRA1 inh = HTRA1 (human) protease inhibition | inhibition, % at 5.96 µM | 340,000 compounds, 0.5% hits | recombinant HTRA1, FP-rhodamine activity-based probe, fluorescence polarization; in the data active = inhibition above about 36%
# Target sequence (Q92743 whole entry, looked up): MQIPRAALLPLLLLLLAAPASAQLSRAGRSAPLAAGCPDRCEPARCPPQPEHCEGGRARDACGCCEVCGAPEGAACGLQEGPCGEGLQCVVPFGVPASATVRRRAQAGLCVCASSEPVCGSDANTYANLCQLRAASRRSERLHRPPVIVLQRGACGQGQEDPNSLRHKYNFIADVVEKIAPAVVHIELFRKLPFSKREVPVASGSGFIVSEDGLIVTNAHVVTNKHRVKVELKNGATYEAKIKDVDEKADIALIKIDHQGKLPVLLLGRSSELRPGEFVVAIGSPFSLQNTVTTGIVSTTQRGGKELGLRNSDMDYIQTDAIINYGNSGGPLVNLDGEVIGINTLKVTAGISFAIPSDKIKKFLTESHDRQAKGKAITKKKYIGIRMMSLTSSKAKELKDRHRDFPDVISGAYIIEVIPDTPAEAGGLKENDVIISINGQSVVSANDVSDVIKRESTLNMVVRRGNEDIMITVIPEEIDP
# SIAE inh = blocks human sialic acid acetylesterase | SIAE FP-Rh probe binding, fluorescence polarization | inhibition, % at 9.66 µM | 370,000 compounds, 0.69% hits | AID 1053197;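 active = inhibition above a cutoff: mean of compounds within the control limits plus 3 SD of those, cut at about 17% in these data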
# mABHD4 FP = inhibits mouse alpha/beta hydrolase domain 4; inhibition, % at 8.92 µM; 370,000 compounds, 0.54% hits; Q8VD66; purified mABHD4, FP-Rh probe fluorescence polarization;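 active = inhibition exceeding the mean over every tested compound plus 3 SD, cut at about 30% in these data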
#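 Test system: mouse ABHD4 enzyme, wild type. Reagent: FP-Rh fluorescent activity-based probe, added after compound pre-incubation. Timing: pre-incubation 45 min, probe exposure 60 min, at 25 °C. Technique: FP readout, ex 525 nm / em 598 nm. Benchmarks: high control S159A mutant with DMSO, low control median of compound wells.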
# HTRA1 conf = HTRA1 (human) inhibition, confirmation; shares compounds with HTRA1 inh; recombinant HTRA1, FP-rhodamine activity-based probe, fluorescence polarization; inhibition, % at 5.96 µM; 1,600 compounds, 66% hits; AID 540248;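 active = mean inhibition over three repeats above a set limit taken from the earlier primary screen, cut at about 37% in these data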;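 note: inhibitors block probe binding so polarization drops and inhibition rises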
# BSA probe FL = interferes with TAMRA-BSA probe, flagging TCR-CD3 hits; TAMRA-labeled BSA probe fluorescence counterscreen; shares compounds with TCR-CD3 inh; 1,200 compounds, 10% hits; inhibition, % at 9.4 µM; AID 652035; in the data active = inhibition above about 23%
# TCR-CD3 conf = TCR-CD3 interaction inhibition, confirmation; 1,200 compounds, 48% hits; inhibition, % at 9.4 µM; AID 652036; shares compounds with TCR-CD3 inh; TAMRA-labeled TCR probe fluorescence binding assay
# mABHD4 conf = confirmation of mouse ABHD4 inhibitors; shares compounds with mABHD4 FP; purified mABHD4, FP-Rh probe fluorescence polarization; 1,800 compounds, 55% hits; inhibition, % at 8.92 µM; AID 720658;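 active = mean inhibition across replicates above the hit cutoff set in the primary screen, cut at about 30% in these data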
# Numbers stand for hits; . = inactive; / = not tested or not shown; ! = not active in a repeat. Cut-off read from the data, not from the text of the source, unless noted: active = inhibition above about 19%; inactive = the rest.
SMILES,DAGLB inh,TCR-CD3 inh,HTRA1 inh,SIAE inh,mABHD4 FP,HTRA1 conf,mABHD4 conf,others
COc1ccc(NC(=O)CN(C)C(=O)c2cccc(-n3cccc3)c2)cc1,.,.,.,.,.,/,/,
Cc1cccc(NC(=O)NCc2ccc3c(c2)cc(C)n3C)c1,.,34,40,.,42,.,.,BSA probe FL=.;TCR-CD3 conf=.
O=C(Oc1c(Cl)cc(Cl)c2cccnc12)N1CCOCC1,.,.,.,.,.,/,/,
Oc1cc(O)cc(C=Cc2ccc(O)c(O)c2)c1,/,21,/,.,.,/,/,BSA probe FL=.;TCR-CD3 conf=.
Cc1ccc(S(=O)(=O)N2CCCc3nc(C)c(C)cc32)cc1,/,.,/,.,.,/,/,
NC(=O)[C@@H]1CC2(CC(c3cccc(NC(=O)COc4ccc(Cl)cc4)c3)=NO2)CN1C(=O)COc1ccc(Cl)cc1 (some centres not stated),.,27,.,.,.,/,/,BSA probe FL=.;TCR-CD3 conf=24
CN(C)c1ccc(NC2=C(Cl)C(=O)c3ccccc3C2=O)cc1,.,.,63,.,43,58,54,
CCCCOCCCNC(=O)C[C@H]1C[C@@]2(C(=O)OC)C(=C[C@H](C3CCCC3)O[C@@H]2C)N(Cc2ccccc2)C1=O,/,.,/,.,.,/,/,
CC(C)Cc1nnc(NC(=O)CCC(=O)NC2CCCCC2)s1,.,20,.,.,.,/,/,BSA probe FL=.;TCR-CD3 conf=.
CCNC(=O)N1CCN(c2ccc(N3CCN(C(=O)NCC)[C@@H](C)C3)c(C)c2)[C@@H](C)C1,/,.,/,.,.,/,/,
Oc1ccc(N=Nc2c(O)ccc3ccccc23)cc1,49,.,63,.,.,43,/,
N#CCC(=O)Nc1ccc(C(=O)OC(C(=O)Nc2cc(C(F)(F)F)ccc2Cl)c2ccccc2)cc1 (configuration not stated),.,47,.,.,.,/,/,BSA probe FL=.;TCR-CD3 conf=34
C=C1c2cccc(O)c2C(O)=C2C(=O)[C@]3(O)C(O)=C(C(N)=O)C(=O)[C@@H](N(C)C)[C@@H]3[C@@H](O)[C@H]12,.,52,53,69,79,.,.,BSA probe FL=.;TCR-CD3 conf=.
COC(=O)C1=C(C)N(Cc2ccc(C(F)(F)F)cc2)C(=NCc2cc(OC)c(OC)c(OC)c2)NC1c1cccc(Cl)c1 (configuration not stated),/,.,/,.,.,/,/,
COc1ccc(-n2c(COc3ccc(Cl)cc3)nnc2SCC(=O)c2ccc(-c3ccccc3)cc2)cc1,/,/,/,.,.,/,/,
Cc1ccc(C(=O)Nc2nnc(CC(=O)N/N=C/c3ccc(O)c(O)c3)s2)cc1,.,34,48,.,.,64,/,BSA probe FL=.;TCR-CD3 conf=68
CNc1ccc(Br)cc(C(=O)/C=C/c2ccc3c(c2)OCO3)c1=O,.,.,44,.,40,.,44,
O=C(N/N=C\c1ccc(Sc2ccccn2)o1)c1cccc(F)c1,.,.,.,.,.,/,/,
COC(=O)[C@]12C[C@H](CC(=O)N3CCOCC3)C(=O)N(CCC3=CCCCC3)C1=C[C@H](C(C)(C)C)O[C@@H]2C,/,.,/,.,.,/,/,
Cc1ccc(OCC(=O)c2cc(C)c(C)cc2C)c([N+](=O)[O-])n1,.,.,.,.,.,/,/,
Cc1cccc(NC(=S)NCc2ccc3c(c2)cc(C)n3C)c1C,.,.,50,.,30,.,.,
Nc1[nH]c(C(=O)c2ccccc2)c(-c2ccc(Cl)cc2)c1C(=O)c1c[nH]c2ccc(F)cc12,/,.,/,.,.,/,/,
CN1CCN(c2cc(-c3cc(O)c4ncccc4c3)ccn2)CC1,.,.,47.4,.,.,61.8,/,
Cc1ccc(-c2nc3c4ccccc4ccn3c2Cc2ccsc2)cc1,/,.,/,.,.,/,/,
O=C(Nc1ccc(F)cc1)C1CC(=O)N(Cc2ccco2)C1 (configuration not stated),.,.,.,.,.,/,/,
SMILES,DAGLB inh,TCR-CD3 inh,HTRA1 inh,SIAE inh,mABHD4 FP,HTRA1 conf,mABHD4 conf,others
CCCCC(=O)Nc1nc(C)c(-c2csc(Nc3cc(OC)ccc3OC)n2)s1,.,.,39,.,42,.,66,
Cc1cc(C)c2c(c1)NC(C(=O)O)C1CC=CC21 (configuration not stated),.,29,74,20,56,70,/,
COc1ccc(OC)c(Nc2nc(-c3sc(NC(=O)CC(C)C)nc3C)cs2)c1,.,.,37,.,35,.,54,
O=C(NC(NC(=S)Nc1cccc(C(=O)O)c1)C(Cl)(Cl)Cl)OCc1ccccc1 (configuration not stated),.,.,.,.,.,/,/,
COc1ccc(CNC(=O)OC2CC3CC2[C@H]2CCCCN2C3)cc1 (some centres not stated),/,/,/,.,.,/,/,
O=[N+]([O-])c1cc2no[n+]([O-])c2cc1N1CCCCC1,.,.,77,.,55,.,51,
CCN(CC)C(=O)c1ccc(-c2nnc(Nc3ccc(O)cc3)c3ccccc23)cc1,.,.,41,.,.,.,/,
COCc1cc(N2CCNC[C@@H]2C)ccc1N1CCN(Cc2ccccc2)[C@@H](C)C1,/,.,/,.,.,/,/,
CCC1CCCCN1C(=O)n1ncc(C(O)(c2ccccc2)c2ccccc2)n1 (configuration not stated),/,/,/,.,.,/,/,
O=C(CC1CCCC1)N[C@H](C(=O)N1CCC[C@H]1C(=O)NC1CCCC1)C1CCCCC1,/,.,/,.,.,/,/,
CN1c2cccc3cccc(c23)N(C)C1(C)C,.,.,.,.,.,/,/,
CCOC(=O)c1sc(NC(=O)C(CC)OC(=O)c2ccco2)nc1C (configuration not stated),.,19.4,.,.,.,/,/,BSA probe FL=.;TCR-CD3 conf=.
Cc1ccc(S(=O)(=O)Nc2nc3ccc(S(C)(=O)=O)cc3s2)cc1,.,.,.,.,.,/,/,
Cc1cc(SCC(=O)c2ccc(O)c(O)c2)nc2ccccc12,.,29,54,.,39,69,.,BSA probe FL=.;TCR-CD3 conf=24
CN1CCN(C(=O)c2cc3sccc3n2CC(=O)c2ccccc2)CC1,.,.,.,.,.,/,/,
Cc1ccc(CSc2nnc(-c3ccccc3)n2Cc2ccco2)cc1,/,/,/,.,.,/,/,
C=CCN1[C@H](C)COc2cc(N3CCSCC3)ccc2S1(=O)=O,/,/,/,.,.,/,/,
CCCCNc1ccc2c(c1)OC[C@@H](Cc1ccccc1)NS2(=O)=O,/,.,/,.,.,/,/,
O=C(Cn1nc2ccccc2n1)N/N=C/c1cc([N+](=O)[O-])ccc1O,.,26,.,.,.,/,/,BSA probe FL=.;TCR-CD3 conf=26
NC(=O)Cn1cc(/C=N\NS(=O)(=O)c2ccc(Cl)cc2)c2ccccc21,.,.,.,.,.,/,/,
N#Cc1ccc2nc(-c3ccc(CN4CCC(n5cc(-c6ccccc6)[nH]c5=O)CC4)cc3)c(-c3ccccc3)nc2c1,/,.,/,.,.,/,/,
